This note sets out measurements from ChEMBL document CHEMBL3632470, “Antimalarial and Antiproliferative Cassane Diterpenes of Caesalpinia sappan” (J Nat Prod, 2015).

In the first test the test system is KB. The experiment in a line: Cytotoxicity against human KB cells after 48 hrs by MTT assay.
Conditions: not given
The class given is functional, cell-based. The procedure, abridged: (§1)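 Cells grown in DMEM with 10% FBS, seeded at 6 × 10^4 cells/mL per well. Compounds in DMSO added at five concentrations, each in triplicate. Incubated 48 h at 37 °C in 5% CO2, then MTT (4 mg/mL) for another 4 h. Cells lysed in DMSO, absorbance read at 570 nm. At least three independent experiments.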
In general terms: Tetrazolium assays rely on reduction of a dye to a coloured formazan, in cell work by metabolically active cells.
Take `CCO[C@@]12C[C@H]3[C@@H](CCC4[C@](C)(C(=O)OC)CCC[C@@]43C=O)[C@@H](C)C1=CC(=O)O2` (stereo not given in full): half-maximal inhibition (IC50) was put at 7.4 µM. Same read-out and setting: in the case of `COc1cccc2c1C(=O)c1c(O)c3c(c(O)c1C2=O)C[C@@](O)(C(=O)CO)C[C@@H]3O[C@H]1C[C@H](N)[C@H](O)[C@H](C)O1` [DOXORUBICIN] it was 1.4 µM.

A further test concerns Plasmodium falciparum. The experiment in a line: Antimalarial activity against chloroquine-resistant Plasmodium falciparum K1 by microculture radioisotope technique.
Conditions: not given
Format: functional, organism-based. A digest of the protocol: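 Microculture radioisotope technique on P. falciparum K1 (multidrug-resistant strain), parasites kept in continuous culture. Three replications per experiment. IC50 reported as mean ± SD of triplicate experiments.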
As to `CCO[C@H]1OC(OC)C23CCCC1(C(=O)OC)[C@@H]2CC[C@H]1[C@@H](C)C2=CC(=O)O[C@]2(OCC)C[C@@H]13` (stereo not given in full), the IC50 (in general, the concentration at which inhibition is half-maximal) amounted to 32.1 µM. Same read-out and setting: in the case of `COC(=O)C12CCCC3(C(OC)OC1O)[C@H]1C[C@@]4(O)OC(=O)C=C4[C@H](C)[C@@H]1CC[C@@H]23` (stereo not given in full) it was 0.52 µM; in that of `CCO[C@@]12C[C@H]3[C@@H](CCC4[C@](C)(C(=O)OC)CCC[C@@]43C=O)[C@@H](C)C1=CC(=O)O2` (stereo not given in full), 29.7 µM; in that of `CCO[C@@]12C[C@H]3[C@@H](CC[C@H]4C5(C(=O)OC)CCCC34[C@H](O)OC5)[C@@H](C)C1=CC(=O)O2` (stereo not given in full), 7.4 µM.

`CCO[C@@]12C[C@H]3[C@@H](CC[C@H]4C5(C(=O)OC)CCCC34C(OC)O[C@@H]5OC)[C@@H](C)C1=CC(=O)O2` (stereo not given in full): it took 28.4 µM to reach half-maximal inhibition (IC50). The same measure, in the same setting: in the case of `CCO[C@@]12C[C@H]3[C@@H](CCC4C(C(=O)OC)(C(=O)OC)CCC[C@@]43C=O)[C@@H](C)C1=CC(=O)O2` (stereo not given in full) it was 38.9 µM; in that of `CCO[C@@]12C[C@H]3[C@@H](CCC4[C@](C)(C(=O)OC)CCC[C@@]43C(=O)O)[C@@H](C)C1=CC(=O)O2` (stereo not given in full), 41.2 µM; in that of `CCOC1OCC2(C(=O)OC)CCCC13[C@H]1C[C@@]4(OC)OC(=O)C=C4[C@H](C)[C@@H]1CC[C@@H]23` (stereo not given in full), 19.2 µM. Still for that read-out and setting: in the case of `COC(=O)C12CCCC3([C@H](O)OC1)[C@H]1C[C@@]4(O)OC(=O)C=C4[C@H](C)[C@@H]1CC[C@@H]23` (stereo not given in full) it was 0.78 µM; in that of `CCO[C@@H]1OC(OC)C2(C(=O)OC)CCCC13[C@H]1C[C@@]4(OCC)OC(=O)C=C4[C@H](C)[C@@H]1CC[C@@H]23` (stereo not given in full), 34.8 µM.

In turn, `COC(=O)[C@]1(C)CCC[C@@]2(CO)C1CC[C@H]1[C@@H](C)C3=CC(=O)O[C@]3(O)C[C@@H]12` (stereo not given in full) registered an IC50 of 2.5 µM. Against the preceding compound, the IC50 is about 14-fold lower. Same read-out and setting: in the case of `CCO[C@@]12C[C@H]3[C@@H](CC[C@H]4C5(C(=O)OC)CCCC34C(OC)OC5)[C@@H](C)C1=CC(=O)O2` (stereo not given in full) it was 15.7 µM.

The subject of a further test is HT-29. The experiment in a line: Cytotoxicity against human HT-29 cells after 48 hrs by MTT assay. Format: functional, cell-based. Particulars: HT-29, 48 h. A digest of the protocol: as §1
The compound `COc1cccc2c1C(=O)c1c(O)c3c(c(O)c1C2=O)C[C@@](O)(C(=O)CO)C[C@@H]3O[C@H]1C[C@H](N)[C@H](O)[C@H](C)O1` [DOXORUBICIN] had an IC50 of 0.68 µM.
